Screening data as filed in PubChem BioAssay.
DNMT1 inh: human DNMT1 methyltransferase inhibitors, primary screen, biochemical, molecular beacon, fluorescence, HinP1I cleavage, uHTS; DNA (cytosine-5)-methyltransferase 1 (Homo sapiens), P26358; inhibition (reported as % activation of signal), % at 10 µM; actives 0.83% (n = 360,000); AID 588458, 2011; in the data active = inhibition above about 50%
SUMO1 PPI mod: modulators of SUMO1 protein-protein interactions, primary screen, biochemical, uHTS. Small ubiquitin-related modifier 1 (Homo sapiens), P63165. SUMO1 binding to a labelled peptide, TR-FRET, 1 h. inhibition, % at 20 µM. actives 0.33% (n = 360,000). AID 602429, 2012; in the data active = inhibition above about 37%
Target sequence (P63165 whole entry, looked up): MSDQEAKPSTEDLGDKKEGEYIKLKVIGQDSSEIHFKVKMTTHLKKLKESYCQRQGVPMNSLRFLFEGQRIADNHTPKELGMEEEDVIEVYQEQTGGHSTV
Scp-1 inhibitor: Scp-1 phosphatase inhibitors, primary screen, biochemical, colorimetric, uHTS; Carboxy-terminal domain RNA polymerase II polypeptide A small phosphatase 1 (Homo …; Recombinant Scp1, phosphopeptide, malachite green phosphate absorbance; inhibition, % at 20 µM; actives 0.88% (n = 340,000); AID 493091, 2011;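 active = inhibition above about 50% at 20 µM, limit read from the data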;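 also: plate controls were DMSO wells with enzyme for no effect and wells lacking enzyme for full effect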
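Material – SCP-1 phosphatase catalytic domain, residues 76-261 · Buffer or medium – Acidic Tris acetate buffer with magnesium and detergent · Also added – Phospho 17-mer peptide substrate · Compound – single 20 µM dose, 1% DMSO · Times – 45 min room-temperature reaction, 5 min colour, 30 min stabiliser · Technique – Phosphate-binding colour reagent, absorbance read at 630 nm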
STEP inh: STEP phosphatase inhibitors, primary screen, biochemical, fluorescence intensity, uHTS. Tyrosine-protein phosphatase non-receptor type 5 (Homo sapiens), P54829. recombinant STEP, OMFP fluorogenic substrate. inhibition, % at 20 µM. actives 0.25% (n = 360,000);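 active = inhibition at 20 µM, scaled per plate between control wells, above about 37%, limit read from the data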;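 also: 0% = DMSO with enzyme and substrate and 100% = substrate only without enzyme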
Target sequence (P54829 whole entry, looked up): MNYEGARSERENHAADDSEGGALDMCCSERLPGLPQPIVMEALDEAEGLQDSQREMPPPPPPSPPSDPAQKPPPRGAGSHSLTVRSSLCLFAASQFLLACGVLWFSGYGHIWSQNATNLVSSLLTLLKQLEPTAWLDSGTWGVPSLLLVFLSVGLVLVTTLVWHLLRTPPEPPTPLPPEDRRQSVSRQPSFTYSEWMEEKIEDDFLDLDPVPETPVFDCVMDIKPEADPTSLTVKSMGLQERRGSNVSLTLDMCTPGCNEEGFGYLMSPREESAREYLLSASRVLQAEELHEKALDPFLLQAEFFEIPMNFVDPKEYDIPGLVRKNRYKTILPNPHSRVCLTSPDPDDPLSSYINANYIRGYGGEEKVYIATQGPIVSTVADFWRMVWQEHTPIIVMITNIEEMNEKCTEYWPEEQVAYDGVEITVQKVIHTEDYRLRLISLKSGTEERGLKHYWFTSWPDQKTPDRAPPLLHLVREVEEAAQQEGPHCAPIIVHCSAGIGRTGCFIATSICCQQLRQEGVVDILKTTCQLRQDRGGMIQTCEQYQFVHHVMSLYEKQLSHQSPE
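Material: STEP (striatal-enriched tyrosine phosphatase) enzyme, cell-free | Medium: 50 mM Bis-Tris pH 6.0 with 2.5 mM DTT and 0.005% Tween 20 | Read-out: Percent inhibition scaled to no-enzyme and uninhibited-enzyme controls, plate-pattern corrected | Signal: Fluorescence read at 480 nm ex / 540 nm em | Times: 20 min reaction, room temperature, in the dark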
LMPTP block: LMPTP phosphatase inhibitors, primary screen, biochemical, fluorescence intensity, uHTS | Low molecular weight phosphotyrosine protein phosphatase (Homo sapiens), P24666 | recombinant LMPTP-A, OMFP fluorogenic substrate | inhibition, % at 20 µM | actives 0.22% (n = 360,000) | AID 651560, 2012;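 active = compounds that cut the enzyme signal by at least half of the control window in the single-dose screen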;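 also: plate controls were DMSO wells with enzyme plus substrate for no effect and substrate without enzyme for full effect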
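material = LMPTP-A | quantity = 0.625 nM enzyme | reagent = OMFP substrate, 400 µM final | buffer or medium = Bis-Tris pH 6.0, DTT, detergent | detection = endpoint fluorescence intensity from OMFP dephosphorylation | dosing = single 20 µM dose | read-out basis = % inhibition relative to no-enzyme and uninhibited control wells | control set = no-enzyme and uninhibited controls | timing = 50 min at room temperature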
Scp1 confirm: Scp-1 phosphatase inhibitors, retest, confirmation, biochemical, colorimetric, single concentration; AID 540281, 2011; inhibition, % at 20 µM; shares compounds with Scp-1 inhibitor; recombinant SCP-1 catalytic domain, phosphate release, malachite green absorbance; actives 61% (n = 2,500);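 also: plate controls were DMSO with enzyme for no effect and buffer wells lacking enzyme for full effect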
Scp-1 MG ctr: colorimetric readout interference by compounds, confirmation, artefact control for Scp-1 inhibitor project, biochemical, single concentration; Colorimetric interference counterscreen, malachite green absorbance 630 nm; apparent inhibition (interference), % at 20 µM; 2,500 tested, under 10 active; shares compounds with Scp-1 inhibitor;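 also: compounds added after enzyme reaction finished so only phosphate colour detection is probed; plate controls were DMSO wells with completed Scp-1 reaction for no effect and substrate wells lacking enzyme for full effect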
Scp1 DSF: Scp-1 binding by thermal shift, confirmation, orthogonal assay for Scp-1 inhibitor project, biophysical, differential scanning fluorimetry; shares compounds with Scp-1 inhibitor; Recombinant SCP1, Sypro Orange thermal shift Tm; thermal shift relative to vanadate control, % at 40 µM; actives 25% (n = 1,500);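 active = substances whose mean melting-temperature shift, as a percentage of the reference inhibitor's shift, reaches about 5.3%, limit read from the data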;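 also: 0% = Tm of DMSO wells and 100% = Tm with sodium orthovanadate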
Active calls of the source: *; x = no result shown; ! = not active in a repeat. Only some compounds are listed: those with a hit (about 1.7% of all), similar ones and a draw of the others.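 The calls were made as follows, unless noted: active = inhibition of at least 30% at 20 µM; inactive = the rest.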

SMILES	DNMT1 inh	SUMO1 PPI mod	Scp-1 inhibitor	STEP inh	LMPTP block	Scp1 confirm	Scp-1 MG ctr	Scp1 DSF
Cc1ccc(S(=O)(=O)C(C#N)c2nc3ccccc3nc2N2CC(C)OC(C)C2)cc1C (centres undefined)	-9	-9	79*	-2	0	-13	-19	x
Cc1cccc(C)c1NC(=O)C(CCc1ccccc1)N1CCC(c2ccccc2)CC1 (centres undefined)	x	-2	x	x	5	x	x	x
Cc1cccc(NC(=S)N(CCCN2CCOCC2)C(C)c2cc3ccccc3o2)c1 (centres undefined)	0	1	-3	7	-2	x	x	x
Cc1noc(C)c1-c1ccc(C(=O)NCCc2ccccc2)c2occc12	-1	11	x	0	0	x	x	x
COc1ccccc1Nc1nc(-c2ccc3c(c2)NC(=O)CO3)cs1	-22	-6	1	-1	48	x	x	x
CCCOc1ccc(C(=O)Nc2ccc3c(c2)OCCO3)cc1	4	0	-2	-1	1	x	x	x
O=C1NC[C@H](CC2CCCCC2)N(CCc2cc(C(F)(F)F)cc(C(F)(F)F)c2)C1=O	x	6	x	x	2	x	x	x
CCCN(CCC)S(=O)(=O)c1ccc(NC(=O)Cc2cccs2)cc1	13	3	61*	2	4	73*	-11	2
CC(=O)N1CCC(C(=O)N2c3ccccc3N=C(c3ccc4c(c3)OCO4)C2C(=O)NCc2ccccc2)CC1 (centres undefined)	x	-19	x	x	0	x	x	x
COC1C(O)C(O)C(O)C(O)C1O (centres undefined)	14	2	26	-1	-2	x	x	x
Cc1ccc(CNC(=O)CCS(=O)(=O)c2ccc3c(c2)oc(=O)n3C)cc1	1	-7	-4	1	-1	x	x	x
N/C(=N\OC(=O)c1ccc(Br)cc1)c1cccc([N+](=O)[O-])c1	10	-21	65*	2	0	62*	-19	1
O=C(NC(Cc1ccccc1)c1nc2ccccc2[nH]1)C1CC(=O)N(c2ccc3c(c2)OCCO3)C1 (centres undefined)	-11	2	72*	-1	0	34*	-15	-6
CCN(CC)S(=O)(=O)c1ccc(/C=C/C(=O)OCC(=O)NNC(=O)c2ccc(OC)cc2)cc1	-1	-20	-4	4	-1	x	x	x
O=C(O)CCN1Cc2ccccc2C1=O	2	3	1	-3	0	x	x	x
CCOc1cc(/C=N/NC(=O)CSc2nnc(C)s2)ccc1OCc1ccccc1Cl	-6	-4	78*	0	1	37*	-20	-7
C[n+]1ccccc1/C=C/c1cc(Br)ccc1O	-9	-24	-10	1	1	x	x	x
Cn1c(SCC(=O)Nc2nncs2)nnc1C1CC1	50	18	79*	29	0	53*	-15	5.5*
COc1ccc(N2CC(C(=O)Nc3nc4ccccc4s3)CC2=O)cc1 (centres undefined)	0	3	-4	1	-1	-3	-4	x
COc1ccc(Br)cc1C(=O)Nc1cccc(-c2nnc(-c3ccco3)o2)c1	44	18	98*	33	32	72*	-11	2
COc1ccc(CC(=O)NNC(=O)COc2ccc3ccccc3c2)cc1	41	-1	57*	2	16	52*	-14	-17
COc1ccccc1-c1nn2c(-c3ccco3)nnc2s1	17	7	51*	0	7	60*	-4	-7
COc1ccccc1CC(=O)N1CCN(c2cccc(Cl)c2)CC1	-4	11	-10	1	1	x	x	x
CC1CC(C)CN(C(=O)c2ccc3c(c2)N(Cc2ccccc2)CCS3)C1 (centres undefined)	-2	2	79*	2	5	0	-13	x
Cc1cc(C)n(-c2nc3ccccc3nc2Nc2ccc3c(c2)OCO3)n1	-10	5	-12	0	3	x	x	x
SMILES	DNMT1 inh	SUMO1 PPI mod	Scp-1 inhibitor	STEP inh	LMPTP block	Scp1 confirm	Scp-1 MG ctr	Scp1 DSF
C=CCn1c(COc2cccc(C)c2)nnc1SCC(=O)c1c(N)n(C)c(=O)n(C)c1=O	5	5	-5	-1	-1	x	x	x
Cc1c([N+](=O)[O-])c(C/C=N/O)nn1C	-1	1	7	-1	-1	x	x	x
O=C(NCc1ccco1)C1CCCN(S(=O)(=O)c2ccc(-n3cnnn3)cc2)C1 (centres undefined)	-1	14	76*	0	1	69*	-7	3
CCN(CC)CCN1C(=O)c2oc3ccccc3c(=O)c2C1c1cccc(Br)c1 (centres undefined)	-2	-1	-7	3	-2	x	x	x
O=C(O)C1Cc2ccccc2CN1C(=O)COc1ccc(Br)cc1 (centres undefined)	10	20	53*	5	-1	55*	-14	0
O=C(Nc1cccc2nsnc12)c1ccc2c(c1)OCCO2	-11	-20	70*	2	0	-16	-16	x
O=c1[nH][nH]c(=O)c2cc([N+](=O)[O-])ccc12	-2	-30	50*!	-4	0	-12	-12	x
COc1cccc(OCc2cc(C(=O)N(C)CCOc3ccc(C)cc3)no2)c1	-1	-1	55*	4	4	-19	-22	x
O=C(Nc1ccc2oc(-c3ccncc3)nc2c1)c1ccc2c(c1)OCCO2	4	34	100*	15	34	-11	-14	x
O=C(c1cccs1)c1ccccc1Cc1cccs1	2	5	-19	3	1	x	x	x
